The target in series [1] is Thioredoxin reductase (Homo sapiens, UniProt Q16881+Q9NNW7+Q86VQ6). In words: Inhibition of thioredoxin reductase (unknown origin) after 2 hrs by DTNB dye based microplate spectrophotometry. The series is classed as protein assay. Put shortly: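 NADPH-reduced TrxR (0.16 µM) was preincubated in triplicate with vehicle DMSO (0.1%, v/v) or varying compound concentrations for 2 h. It was then reacted with 2 mM DTNB and 200 µM NADPH for 3 min, and absorbance was read at 412 nm. IC50 was derived.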

Series [2] deals with A549/CDDP. Briefly: Effect on NFkappaB expression in human A549/CDDP cells at 0.6 to 1.2 uM after 24 hrs by Western blot method. The series is classed as functional, cell-based. The procedure, abridged:
(§1)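 Cells were plated at 1 × 10^6/well overnight, then treated 24 h with vehicle DMSO (0.1%, v/v) or compound (A549, 2.1 or 4.2 µM; A549/DDP, 0.6 or 1.2 µM). Lysis was at 4 °C. Lysates were run on SDS-PAGE (7.5% gel, 20 µg/lane) and immunoblotted with ECL detection; phospho-Akt Ser473 and phospho-ERK Thr202/Tyr204 were probed. Bands were normalized to GAPDH (TrxR, Trx) or β-actin. Three independent experiments were run.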
Background: A western blot detects proteins with antibodies after separation by electrophoresis.

For series [3], the system named is A549/CDDP. In words: Decrease in P-gp expression in human A549/CDDP cells at 0.6 to 1.2 uM after 24 hrs by Western blot method. The series is classed as functional, cell-based. The procedure, abridged: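 A549/DDP cells were treated for 24 h with vehicle DMSO (0.1%, v/v) or 0.6 or 1.2 µM compound. Lysates were run on SDS-PAGE (7.5% gel, 20 µg/lane), blotted to PVDF and probed with anti-P-gp, with detection by ECL. P-gp was normalized to β-actin. Three independent experiments were run.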

Series [4] has as its system A549. Briefly: Induction of apoptosis in human A549 cells at 2.1 to 4.2 uM after 24 hrs by annexin V-FITC/propidium iodide staining-based flow cytometry. The series is classed as functional, cell-based. The procedure, abridged:
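Cells were seeded at 1 × 10^5/well and treated 24 h with DMSO (1%) or compound. They were then washed in PBS, stained with FITC-Annexin V and propidium iodide, and apoptotic fractions were quantified by flow cytometry.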

The nature of series [5]: Toxicity in BALB/c nude mouse xenografted with human A549/CDDP cells assessed as body weight at 40 mg/kg, ip administered daily for 15 consecutive days measured on day 15 (reference value: 21 +/- 1.28 g). The settings on record: in vivo. The class given is organism-based. The procedure, abridged:
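Athymic BALB/c nude mice of both sexes, 4-5 weeks, inoculated subcutaneously with A549/DDP cells (1 × 10^7/mouse). Once tumors reached 180-200 mm3, mice were randomized and given ip dosing daily for 15 consecutive days. Vehicle was PBS/DMSO/cremophor-EL (8:1:1), given at the same volume to controls. Body weight was recorded on day 1 and day 15. Reported as mean ± SD, n = 8.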
In general terms: Xenograft models place foreign cells or tissue in a host animal.

Series [6] concerns A549. In words: Inhibition of NFkappaB phosphorylation in human A549 cells at 2.1 to 4.2 uM after 24 hrs by Western blot method. The series is classed as cell-based. The procedure, abridged:
as §1

In series [7] the test system is A549/CDDP. In words: Decrease in Trx expression in human A549/CDDP cells at 0.6 to 1.2 uM after 24 hrs by Western blot method. The class given is functional, cell-based. The procedure, abridged:
as §1

Series [8] can be described thus: Acute toxicity in ip dosed ICR mouse assessed as mortality measured up to 2 weeks. The class given is organism-based. The settings on record: in vivo. Put shortly:
(§2)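 Male and female ICR mice (7 weeks), randomized, 10 per group, given one intraperitoneal dose at 200, 250, 300, 350, 400 or 450 mg/kg. Animals were watched for abnormal behaviour and deaths up to two weeks. Deaths were tallied at 1 h, 4 h, day 3 and days 4-14, with survival on day 14. LD50 was calculated with 95% confidence limits.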

Series [9] has as its system A549. Briefly: Induction of apoptosis in human A549 cells assessed as increase in cleaved caspase 3 level at 2.1 to 4.2 uM after 24 hrs by Western blot method. The series is classed as functional, cell-based. The procedure, abridged: as §1
The nature of series [10]: Acute toxicity in ICR mouse assessed as survival at 450 mg/kg, ip measured on day 14. The series is classed as organism-based. Particulars: in vivo. Put shortly:
as §2

Active and inactive are the calls of the source. The calls are words filed in the database; no cut-off is given here.

The term IC50 denotes the midpoint of a concentration-inhibition curve. In general, LD50 refers to the dose at which mortality reaches 50%.

As to `COc1cc(/C=C/C(=O)/C=C/c2nc(C)c(C)nc2C)ccc1O`, the IC50 in [1] came out at 2.95 µM. For the same molecule, the outcome in series [2] was inactive. In addition, the result in series [3], in series [4], in [7] and in series [9] was Active. Further, the Activity in series [5] came out at 19.6 g. Moreover, in series [6], the inhibition result was “Active”. In addition, the LD50 at 336 h in [8] came out at 285 mg/kg. The survival at 14 day in series [10] turned out to be 0%.

(Values after ChEMBL document CHEMBL4428026, “Discovery of New Monocarbonyl Ligustrazine-Curcumin Hybrids for Intervention of Drug-Sensitive and Drug-Resistant Lung Cancer” (J Med Chem, 2016).)
